Assays:
[1] = biological target: T-cell surface glycoprotein CD4 (Homo sapiens) (UniProt P01730); assay: Compound was tested for binding of the mAb (leu3a) to the CD4 receptor at 0.13 uM
How it was run: (§1)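 The assay measured Leu3a monoclonal antibody binding to cell-surface CD4 at each listed concentration. Read-out was % positive cells and % inhibition relative to controls, including an isotype mAb.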

[2] = biological target: T-cell surface glycoprotein CD4 (Homo sapiens) (UniProt P01730); assay: Compound was tested for binding of the mAb (leu3a) to the CD4 receptor at 16 uM; how it was run: as §1
[3] = biological target: C-X-C chemokine receptor type 4 (Homo sapiens) (UniProt P61073); assay: Compound was tested for binding of the mAb (12G5) to the Chemokine receptor type 4at 3.2 uM
Chain of C-X-C chemokine receptor type 4 (Homo sapiens) (P61073 whole entry, looked up): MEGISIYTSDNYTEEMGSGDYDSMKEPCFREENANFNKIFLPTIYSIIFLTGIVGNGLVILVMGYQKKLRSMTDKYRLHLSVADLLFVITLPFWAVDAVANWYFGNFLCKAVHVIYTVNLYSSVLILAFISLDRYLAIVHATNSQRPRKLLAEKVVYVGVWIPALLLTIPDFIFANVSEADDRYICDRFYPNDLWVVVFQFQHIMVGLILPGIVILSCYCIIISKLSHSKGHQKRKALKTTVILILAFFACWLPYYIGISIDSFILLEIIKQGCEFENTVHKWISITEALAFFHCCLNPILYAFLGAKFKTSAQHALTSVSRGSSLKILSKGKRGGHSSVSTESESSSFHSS

[4] = biological target: C-X-C chemokine receptor type 4 (Homo sapiens) (UniProt P61073); assay: Compound was tested for binding of the mAb (12G5) to the Chemokine receptor type 4 at 16 uM
[5] = biological target: T-cell surface glycoprotein CD4 (Homo sapiens) (UniProt P01730); assay: Compound was tested for binding of the mAb (leu3a) to the CD4 receptor at 92 uM; how it was run: as §1
[6] = biological target: C-X-C chemokine receptor type 4 (Homo sapiens) (UniProt P61073); assay: Compound was tested for binding of the mAb (12G5) to the Chemokine receptor type 4 at 18 uM
[7] = biological target: T-cell surface glycoprotein CD4 (Homo sapiens) (UniProt P01730); assay: Compound was tested for binding of the mAb (leu3a) to the CD4 receptor at 0.65 uM; how it was run: as §1
[8] = biological target: T-cell surface glycoprotein CD4 (Homo sapiens) (UniProt P01730); assay: Compound was tested for binding of the mAb (leu3a) to the CD4 receptor at 18 uM; how it was run: as §1
[9] = biological target: C-X-C chemokine receptor type 4 (Homo sapiens) (UniProt P61073); assay: Compound was tested for binding of the mAb (12G5) to the Chemokine receptor type 4 at 81 uM
[10] = biological target: C-X-C chemokine receptor type 4 (Homo sapiens) (UniProt P61073); assay: Compound was tested for binding of the mAb (12G5) to the CChemokine receptor type 4 at 0.73 uM
[11] = biological target: T-cell surface glycoprotein CD4 (Homo sapiens) (UniProt P01730); assay: Compound was tested for binding of the mAb (leu3a) to the CD4 receptor at 3.7 uM; how it was run: as §1
[12] = biological target: C-X-C chemokine receptor type 4 (Homo sapiens) (UniProt P61073); assay: Compound was tested for binding of the mAb (12G5) to the Chemokine receptor type 4 at 3.2 uM
[13] = biological target: C-X-C chemokine receptor type 4 (Homo sapiens) (UniProt P61073); assay: Compound was tested for binding of the mAb (12G5) to the CXCR4 receptor at 18 uM
[14] = biological target: C-X-C chemokine receptor type 4 (Homo sapiens) (UniProt P61073); assay: Compound was tested for binding of the mAb (12G5) to the Chemokine receptor type 4 at 0.15 uM
[15] = biological target: T-cell surface glycoprotein CD4 (Homo sapiens) (UniProt P01730); assay: Compound was tested for binding of the mAb (leu3a) to the CD4 receptor at 3.2 uM; how it was run: as §1
[16] = biological target: C-X-C chemokine receptor type 4 (Homo sapiens) (UniProt P61073); assay: Compound was tested for binding of the mAb (12G5) to the CXCR4 receptor at 92 uM
[17] = biological target: T-cell surface glycoprotein CD4 (Homo sapiens) (UniProt P01730); assay: Compound was tested for binding of the mAb (leu3a) to the CD4 receptor at 0.15 uM; how it was run: as §1
[18] = biological target: T-cell surface glycoprotein CD4 (Homo sapiens) (UniProt P01730); assay: Compound was tested for binding of the mAb (leu3a) to the CD4 receptor at 81 uM; how it was run: as §1
[19] = biological target: C-X-C chemokine receptor type 4 (Homo sapiens) (UniProt P61073); assay: Compound was tested for binding of the mAb (12G5) to the Chemokine receptor type 4 at 0.13 uM
[20] = biological target: C-X-C chemokine receptor type 4 (Homo sapiens) (UniProt P61073); assay: Compound was tested for binding of the mAb (12G5) to the Chemokine receptor type 4 at 0.73 uM
[21] = biological target: C-X-C chemokine receptor type 4 (Homo sapiens) (UniProt P61073); assay: Compound was tested for binding of the mAb (12G5) to the Chemokine receptor type 4 at 3.7 uM
[22] = biological target: C-X-C chemokine receptor type 4 (Homo sapiens) (UniProt P61073); assay: Compound was tested for binding of the mAb (12G5) to the Chemokine receptor type 4 at 0.65 uM
[23] = biological target: T-cell surface glycoprotein CD4 (Homo sapiens) (UniProt P01730); assay: Compound was tested for binding of the mAb (leu3a) to the CD4 receptor at 0.73 uM; how it was run: as §1

In the case of `CC(C)CCCC(C)[C@H]1CC[C@H]2[C@@H]3CCC4C[C@@H](CCC=C(c5cc(Cl)c(OCc6ccc(C(=O)O)cc6)c(C(=O)O)c5)c5cc(Cl)c(OCc6ccc(C(=O)O)cc6)c(C(=O)O)c5)CC[C@]4(C)[C@H]3CC[C@]12C` (some centres undefined), the Positive cells [1] is reported as 99.8%, the inhibition [1] is reported as 0% and the Positive cells [2] is reported as 2.1%. The inhibition [2] was 100%, the inhibition [3] was 0% and the Positive cells [4] was 99.9%. It also gave an inhibition [4] of 0%, a Positive cells [5] of 1.4% and an inhibition [5] of 100%. It also gave a Positive cells [6] of 99.9%, a Positive cells [7] of 99.9% and an inhibition [7] of 0%. The Positive cells [8] was 1.2%, the inhibition [8] was 100% and the Positive cells [9] was 99.8%. The inhibition [9] was 0%, the Positive cells [10] was 99.3% and the Positive cells [11] was 7.8%. It also gave an inhibition [11] of 94%, a Positive cells [12] of 99.8% and an inhibition [13] of 0%. The inhibition [14] was 0%, the Positive cells [15] was 3.2% and the inhibition [15] was 99%. For the same compound, the Positive cells [16] was 99.8%, the inhibition [16] was 0% and the Positive cells [17] was 99.9%. It also gave an inhibition [17] of 0%, a Positive cells [18] of 1.2% and an inhibition [18] of 100%. The Positive cells [19] was 99.1%, the inhibition [19] was 0% and the inhibition [20] was 0%. It also gave a Positive cells [21] of 99.4%, an inhibition [21] of 0% and a Positive cells [22] of 99.2%. It also gave an inhibition [22] of 0%, a Positive cells [23] of 99.1% and an inhibition [23] of 4%.
